{
  "source": "PubChem BioAssay AID651929",
  "about": "(Vanderbilt Specialized Chemistry Center, 2012)",
  "target": "Muscarinic acetylcholine receptor M2 (Rattus norvegicus) (UniProt P10980)",
  "sequence (P10980 whole entry, looked up)": "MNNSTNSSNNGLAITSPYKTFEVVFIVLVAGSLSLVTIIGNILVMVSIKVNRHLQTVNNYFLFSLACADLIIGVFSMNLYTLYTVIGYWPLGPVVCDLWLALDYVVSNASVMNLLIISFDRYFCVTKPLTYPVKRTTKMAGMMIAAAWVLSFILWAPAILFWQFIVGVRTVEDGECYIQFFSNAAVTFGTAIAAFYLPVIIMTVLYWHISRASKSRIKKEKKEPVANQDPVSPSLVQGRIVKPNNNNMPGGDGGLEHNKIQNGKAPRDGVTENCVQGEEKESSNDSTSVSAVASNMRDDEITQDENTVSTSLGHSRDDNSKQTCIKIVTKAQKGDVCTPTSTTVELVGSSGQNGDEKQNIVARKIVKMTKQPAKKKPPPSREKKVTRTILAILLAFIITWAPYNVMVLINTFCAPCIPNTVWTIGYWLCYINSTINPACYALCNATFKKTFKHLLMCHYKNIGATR",
  "assay": "rat M2 positive allosteric modulation check – CHO cells, calcium flux, selectivity assay for M5 PAM discovery project (AID 651929)",
  "details": "CHO-K1 rM2/Gqi5, ACh EC20 calcium flux (Fluo-4); series mostly up to 30 µM",
  "method_in_brief": "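Assay system: CHO-K1 cells expressing M2 receptor coupled to Gqi5 chimera | Buffer or medium: Probenecid buffer, pH 7.4 | Also added: EC20 acetylcholine | Times: 1.5 min compound, 50 s agonist, 25 °C | Detection: Intracellular calcium response | Read-out: % of maximal acetylcholine response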",
  "note": "Calls of active or inactive are those of the source. How the calls were made is not given here.",
  "data": [
    {"compound": "O=C1C(=O)N(CCOc2ccccc2)c2ccc(OC(F)(F)F)cc21", "values": [
      {"measurement": "outcome", "result": "inactive"}
    ]}
  ]
}
